Active and inactive are the calls of the source. The calls are words filed in the database; no cut-off is given here.
Tests used:
NCI-H1299 = assay: Antiproliferative activity against human NCI-H1299 cells assessed as reduction in cell proliferation measured after 72 hrs by celltiter-glo assay; type: functional, cell-based; settings: NCI-H1299, 72 h
Method in brief: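 Cells in RPMI 1640 with 10% heat-inactivated FBS at 37°C and 5% CO₂ were seeded at 2 to 3 × 10³ per well. […] Growth was read as cellular ATP by CellTiter-Glo.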

MDA-MB-468 [1] = assay: Synergistic antiproliferative activity against human MDA-MB-468 cells assessed as combination index at ED50 measured after 72 hrs in presence of lapatinib by celltiter-glo assay; type: functional
Method in brief: (§1)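 Cells grown in RPMI 1640 with 10% heat-inactivated FBS at 37°C, 5% CO₂. Seeded at 2 to 3 × 10³ per well; drugs added 24 h later. […] Viability read as cellular ATP by CellTiter-Glo. CI calculated by Chou–Talalay from median-effect plots at ED50, ED75 and ED90.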

HCC1954 [2] = assay: Synergistic antiproliferative activity against human HCC1954 cells assessed as combination index at ED75 measured after 72 hrs in presence of lapatinib by celltiter-glo assay; type: functional; method in brief: as §1
NCI-N87 = assay: Synergistic antiproliferative activity against human NCI-N87 cells assessed as combination index at ED75 measured after 72 hrs in presence of lapatinib by celltiter-glo assay; type: functional
A-431 = assay: Synergistic antiproliferative activity against human A-431 cells assessed as combination index at ED90 measured after 72 hrs in presence of erlotinib by celltiter-glo assay; type: functional
Method in brief: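 Cells were seeded at 2–3 × 10³ per well in RPMI 1640 with 10% FBS. At 24 h, MK-2206 and the partner drug were added simultaneously at constant concentration ratios spanning each agent's IC₅₀, for 72 h. Growth was read as cellular ATP by CellTiter-Glo. CI was taken from median-effect plots of each agent alone and in combination (Chou–Talalay), at ED₅₀, ED₇₅ and ED₉₀.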

NCI-H358 = assay: Synergistic antiproliferative activity against human NCI-H358 cells assessed as combination index at ED90 measured after 72 hrs in presence of erlotinib by celltiter-glo assay; type: functional
[3] = target: RAC-alpha serine/threonine-protein kinase (Homo sapiens) (UniProt P31749); assay: Inhibition of AKT in human A-431 cells assessed as reduction in PRAS40 phosphorylation at T246 residue at 5 umol/L measured after 5 hrs by Western blot analysis; type: cell-based; settings: dose 5.0 µmol/L
Method in brief: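 Cells were lysed in Tris-HCl pH 7.5, 150 mM NaCl, 1% Triton X-100 with protease and phosphatase inhibitors. Lysates were run on SDS-PAGE, transferred to nitrocellulose and probed with phospho-specific antibodies.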

[4] = Toxicity in human NCI-H292 cells xenografted CD-1 mouse assessed as death at 360 mg/kg, po administered once a week for 2 weeks and measured during compound dosing; type: organism-based; settings: in vivo, 336 h
Method in brief: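 NCI-H292 cells in 50% Matrigel/PBS injected s.c. into flank of female CD1-nude mice; dosing began after 2 wk at mean tumour 0.2 cm³, n = 5/group. […] Body weight and signs monitored; treatment ended day 16.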

MDA-MB-468 [5] = assay: Synergistic antiproliferative activity against human MDA-MB-468 cells assessed as combination index at ED50 treated 24 hrs prior to lapatinib and measured after 72 hrs by celltiter-glo assay; type: functional; settings: time 96 hrs
SK-OV-3 = assay: Synergistic antiproliferative activity against human SK-OV-3 cells assessed as combination index at ED75 treated 24 hrs prior to lapatinib and measured after 72 hrs by celltiter-glo assay; type: functional; settings: time 96 hrs
HCC70 [6] = assay: Synergistic antiproliferative activity against lapatinib pretreated human HCC70 cells assessed as combination index at ED90 measured after 72 hrs by celltiter-glo assay; type: functional
HCC1954 [7] = assay: Synergistic antiproliferative activity against human HCC1954 cells assessed as combination index at ED90 measured after 96 hrs in presence of lapatinib by celltiter-glo assay; type: functional
[8] = Toxicity in human SK-OV-3 cells xenografted CB17/icr SCID mouse at 60 to 120 mg/kg, po administered 3 times per week for 2 weeks starting 2 hrs post lapatinib treatment and measured during compound dosing; type: organism-based; settings: in vivo, 336 h, dose 60-120 mg/kg
Method in brief: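 SK-OV-3 cells in 50% Matrigel/PBS injected s.c. into flank of female C.B-17/ICR-scid mice; dosing began after 3 wk, randomized at mean tumour 0.13 cm³ (n = 5). Lapatinib 100 mg/kg p.o. in distilled water 5 d/wk for 2 wk; MK-2206 in 30% Captisol p.o. days 0, 2, 4, 7, 9, 11. Body weight and physical signs monitored.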

BT-474 = assay: Synergistic antiproliferative activity against human BT-474 cells assessed as combination index at ED90 preincubated for 24 hrs followed by compound washout and subsequent docetaxel addition and measured after 72 hrs by celltiter-glo assay; type: functional
Method in brief: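 Sequential schedule. Cells were seeded at 2 to 3 × 10³ per well in RPMI 1640 with 10% FBS and dosed 24 h after plating. They were exposed to the Akt inhibitor for 24 h, washed free of it, then given docetaxel for a further 72 h. Fixed concentration ratios spanned each agent's IC₅₀. ATP was read by CellTiter-Glo, and Chou–Talalay CI was calculated at ED50, ED75 and ED90.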

MDA-MB-453 = assay: Synergistic antiproliferative activity against human MDA-MB-453 cells assessed as combination index at ED50 measured after 72 hrs in presence of docetaxel by celltiter-glo assay; type: functional; method in brief: as §1
HCC70 [9] = assay: Synergistic antiproliferative activity against human HCC70 cells assessed as combination index at ED50 measured after 72 hrs in presence of docetaxel by celltiter-glo assay; type: functional; method in brief: as §1
MCF7 = assay: Synergistic antiproliferative activity against human MCF7 cells assessed as combination index at ED75 measured after 72 hrs in presence of docetaxel by celltiter-glo assay; type: functional; method in brief: as §1
[10] = Toxicity in human PC-3 cells xenografted CD1 nude mouse assessed as body weight loss at 120 mg/kg, po administered 3 times per week for 2 weeks measured on day 15; type: organism-based; settings: in vivo, 360 h, time 15 day
Method in brief: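 Male CD1-nude mice with s.c. PC-3 tumours (50% Matrigel/50% PBS, left flank), randomized at mean 0.2 cm³, n=5/group, treated from 25 d post-implant. Body weight monitored versus vehicle-only controls.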

NCI-H460 [11] = assay: Synergistic antiproliferative activity against human NCI-H460 cells assessed as combination index at ED75 measured after 72 hrs in presence of camptothecin by celltiter-glo assay; type: functional
NCI-H460 [12] = assay: Synergistic antiproliferative activity against human NCI-H460 cells assessed as combination index at ED75 measured after 72 hrs in presence of 5-FU by celltiter-glo assay; type: functional
NCI-H460 [13] = assay: Synergistic antiproliferative activity against human NCI-H460 cells assessed as combination index at ED90 measured after 72 hrs in presence of 5-FU by celltiter-glo assay; type: functional
[14] = Toxicity in human NCI-H460 cells xenografted CD1 nude mouse assessed as body weight loss at 120 mg/kg, po administered 3 times per week for 2 weeks in presence of gemcitabine measured during compound dosing relative to control; type: organism-based; settings: in vivo, 336 h
Method in brief: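 CD1-nude mice with s.c. NCI-H460 xenografts, randomized at mean 0.2 cm³, n=5/group, dosing from day 8 post-implant. Body weight compared with vehicle-only controls.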

RAC-alpha serine/threonine-protein kinase (Homo sapiens), sequence (P31749 whole entry): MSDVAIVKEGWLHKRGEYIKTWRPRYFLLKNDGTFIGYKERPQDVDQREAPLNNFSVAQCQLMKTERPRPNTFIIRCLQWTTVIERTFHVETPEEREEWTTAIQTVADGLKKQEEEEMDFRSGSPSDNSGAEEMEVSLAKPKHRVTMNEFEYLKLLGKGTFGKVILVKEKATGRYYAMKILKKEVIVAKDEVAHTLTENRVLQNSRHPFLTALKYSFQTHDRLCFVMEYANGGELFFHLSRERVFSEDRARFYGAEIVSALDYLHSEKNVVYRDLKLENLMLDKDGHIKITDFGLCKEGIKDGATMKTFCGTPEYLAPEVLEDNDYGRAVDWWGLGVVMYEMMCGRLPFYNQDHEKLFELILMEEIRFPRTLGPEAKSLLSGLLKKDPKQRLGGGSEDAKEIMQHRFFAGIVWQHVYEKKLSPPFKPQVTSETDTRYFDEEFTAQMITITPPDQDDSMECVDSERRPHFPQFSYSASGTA

Cl.NC1(c2ccc(-c3nc4ccn5c(=O)[nH]nc5c4cc3-c3ccccc3)cc2)CCC1
IC50 (NCI-H1299): 27 µM | CI50 (MDA-MB-468 [1]): 0.42 | CI75 (HCC1954 [2]): 0.13 | CI75 (NCI-N87): 0.55 | CI90 (A-431): 0.14 | CI90 (NCI-H358): 0.08 | inhibition [3]: Active | Activity [4]: Non-Toxic | CI50 (MDA-MB-468 [5]): 0.18 | CI75 (SK-OV-3): 0.18 | CI90 (HCC70 [6]): 0.18 | CI90 (HCC1954 [7]): 0.18 | Activity [8]: Non-Toxic | CI90 (BT-474): 1.6 | CI50 (MDA-MB-453): 1.2 | CI50 (HCC70 [9]): 0.9 | CI75 (MCF7): 0.5 | Activity [10]: Non-Toxic | CI75 (NCI-H460 [11]): 0.39 | CI75 (NCI-H460 [12]): 0.45 | CI90 (NCI-H460 [13]): 0.54 | Activity [14]: 7%

From ChEMBL document CHEMBL5705892, “MK-2206, an allosteric Akt inhibitor, enhances antitumor efficacy by standard chemotherapeutic agents or molecular targeted drugs in vitro and in vivo” (Mol Cancer Ther, 2010)
